S1P3 agonist – agonists of human S1P3 receptor | Q99500 | S1P3 NFAT-BLA reporter cells, agonism, FRET ratio; relative to 1 µM S1P, basal subtracted | activation, % at 4.5 µM | 60,000 compounds, 0.1% hits | AID 373;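 active = activation above the screen-wide mean plus 3 SD, cut at about 4.5% in these data, passing the limit was not always enough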
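Assay system: CHO cells stably expressing human S1P3, Gα16 and NFAT-β-lactamase reporter. Timing: overnight plating, 4 h compound 37 °C, 2 h substrate RT. Signal: β-lactamase FRET emission ratio 460/535 nm. Measure: percent activation versus median 1 µM S1P response, basal-subtracted, per plate. Repeats: primary screen single test, confirmation screen in triplicate.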
5HT1E ag – activates the human 5-HT1E serotonin receptor; P28566; CHO 5-HT1E Ga15 NFAT-bla reporter, FRET; 0% DMSO wells, 100% control agonist wells; activation, % at 6 µM; 65,000 compounds, 0.69% hits; AID 574;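 active = activation above a set limit, the screen-wide mean activation plus 3 SD, cut at about 8.5% in these data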
5HT1E antag – blocks the human 5-HT1E serotonin receptor | CHO 5-HT1E Ga15 NFAT-bla reporter, FRET, antagonist | inhibition, % at 6 µM | 65,000 compounds, 0.99% hits | AID 571;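 active = inhibition above a set limit, the mean inhibition across every tested compound plus 3 SD, cut at about 29% in these data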;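 also: signal is the 460 over 535 nm emission ratio of beta-lactamase substrate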
HTR1A agonist – activates the human 5-HT1a serotonin receptor. P08908. CHO 5-HT1a Ga15 NFAT-bla reporter, FRET ratio; 0% basal, 100% maximal reference agonist. activation, % at 10 µM. 65,000 compounds, 0.56% hits. AID 567;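 active = activation above the screen-wide mean activation plus 3 SD, cut at about 19% in these data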
5HT1a antag – antagonists of human 5-HT1a serotonin receptor; P08908; CHO 5-HT1a Ga15 NFAT-bla reporter, antagonist mode; inhibition, % at 10 µM; 62,000 compounds, 0.68% hits; AID 612;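 active = inhibition above the mean of all tested compounds plus 3 SD, cut at about 43% in these data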;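 also: receptor stimulated by 5-CT agonist at 100 nM near EC80; beta-lactamase reporter measured by ratiometric fluorescence of a cleavable substrate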
S1P1 ag pot – S1P1 (human) agonism or agonism potentiation | P21453 | S1P1 CRE-bla cells, forskolin, beta-lactamase FRET, potentiator mode; S1P1 agonist co-added at EC20, 2 nM; 100% = saturating reference agonist, 0% = basal | activation, % at 9.5 µM | 56,000 compounds, 0.57% hits;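 active = activation above a cutoff set at the mean activation of all tested compounds plus 3 SD, cut at about 54% in these data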;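 also: forskolin at 4 µM as EC80 and the EC20 agonist is SEW2871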
Target sequence (P21453 whole entry, looked up): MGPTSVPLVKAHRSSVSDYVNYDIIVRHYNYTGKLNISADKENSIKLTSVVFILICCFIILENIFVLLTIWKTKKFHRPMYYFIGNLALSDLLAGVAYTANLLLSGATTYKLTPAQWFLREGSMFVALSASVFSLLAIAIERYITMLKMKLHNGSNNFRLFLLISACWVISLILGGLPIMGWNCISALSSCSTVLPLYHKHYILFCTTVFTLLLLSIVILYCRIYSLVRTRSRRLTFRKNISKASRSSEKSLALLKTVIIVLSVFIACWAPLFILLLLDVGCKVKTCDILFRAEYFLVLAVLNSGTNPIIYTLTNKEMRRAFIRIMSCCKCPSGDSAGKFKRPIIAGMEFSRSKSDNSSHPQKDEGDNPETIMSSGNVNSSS
A number is an active result. Most compounds without a hit are left out; they make up all but 2.9% or so of the library.

For CN1CCN(S(=O)(=O)c2ccc(NC(=O)c3csc4ccccc34)cc2)CC1 the results were S1P3 agonist inactive, 5HT1E ag inactive, 5HT1E antag 35, HTR1A agonist inactive, 5HT1a antag inactive and S1P1 ag pot inactive.
Cc1ccc(Nc2nc(N)nc(CN3CCN(C)CC3)n2)cc1C was read as S1P3 agonist inactive, 5HT1E ag inactive, 5HT1E antag inactive, HTR1A agonist inactive, 5HT1a antag inactive and S1P1 ag pot inactive.
For COc1ccccc1-c1cc(C(=O)Nc2ccccc2SC)no1 the results were S1P3 agonist inactive, 5HT1E ag inactive, 5HT1E antag inactive, HTR1A agonist inactive, 5HT1a antag inactive and S1P1 ag pot 94.
`Cc1nn(Cc2ccccc2)c(C)c1NC(=O)CSc1nnc(-c2cc(Cl)ccc2O)n1C` gave S1P3 agonist inactive, 5HT1E ag inactive, 5HT1E antag inactive, HTR1A agonist inactive, 5HT1a antag inactive and S1P1 ag pot inactive.
Screening CC1=C(C(=O)OCC(C)C)C(c2cccc(F)c2)N2C(=O)C(C)SC2=N1 (stereo not drawn) returned S1P3 agonist inactive, 5HT1E ag 14.4, 5HT1E antag inactive, HTR1A agonist inactive, 5HT1a antag inactive and S1P1 ag pot inactive.
For CCOC(=O)C1CCN(c2ncnc3c2oc2ccccc23)CC1 the results were S1P3 agonist inactive, 5HT1E ag inactive, 5HT1E antag inactive, HTR1A agonist inactive, 5HT1a antag inactive and S1P1 ag pot 97.
For O=C1NC2CCCCC2NC1CC(=O)N1CCN(c2ccccc2)CC1 (stereo not drawn) the results were S1P3 agonist inactive, 5HT1E ag inactive, 5HT1E antag inactive, HTR1A agonist inactive, 5HT1a antag inactive and S1P1 ag pot inactive.
For O=S(=O)(NC1CCCCC1)c1ccc(Br)cc1 the results were S1P3 agonist inactive, 5HT1E ag inactive, 5HT1E antag inactive, HTR1A agonist inactive and 5HT1a antag inactive.
`COc1ccc(-c2cn3c(C)c(C(=O)NCc4ccc5c(c4)OCO5)sc3n2)cc1` gave S1P3 agonist inactive, 5HT1E ag inactive, 5HT1E antag inactive, HTR1A agonist inactive, 5HT1a antag inactive and S1P1 ag pot inactive.
Screening CCN1CCN(c2ncnc3c2oc2nc(C(C)C)c4c(c23)CCC4)CC1 returned S1P3 agonist inactive, 5HT1E ag inactive, 5HT1E antag inactive, HTR1A agonist inactive, 5HT1a antag inactive and S1P1 ag pot inactive.
Screening O=C(Nc1nc(-c2nc3ccccc3s2)cs1)c1ccc(S(=O)(=O)N2CCOCC2)cc1 returned S1P3 agonist inactive, 5HT1E ag inactive, 5HT1E antag inactive, HTR1A agonist inactive, 5HT1a antag inactive and S1P1 ag pot 108.7.
Screening Cc1ccc(C)c(OCCCC(=O)Nc2ccc(N3CCOCC3)cc2)c1 returned S1P3 agonist inactive, 5HT1E ag inactive, 5HT1E antag inactive, HTR1A agonist 26.0, 5HT1a antag inactive and S1P1 ag pot inactive.
`CCC(O)CNc1nc(-n2nc(C)cc2C)nc2sc3c(c12)CCCC3` (stereo not drawn) gave S1P3 agonist inactive, 5HT1E ag inactive, 5HT1E antag inactive, HTR1A agonist inactive, 5HT1a antag inactive and S1P1 ag pot inactive.
`c1cc(-c2nc3cc(Cc4ccc5oc(-c6ccncc6)nc5c4)ccc3o2)ccn1` gave S1P3 agonist inactive, 5HT1E ag 18.2, 5HT1E antag inactive, HTR1A agonist inactive, 5HT1a antag inactive and S1P1 ag pot inactive.
For Cc1cc(C)nc(N2CCN(c3nc(C)nc4c3oc3ccccc34)CC2)n1 the results were 5HT1E ag inactive, 5HT1E antag inactive, HTR1A agonist inactive and 5HT1a antag inactive.
For COc1ccccc1N1CCN(C/C=C/c2ccc(N(C)C)cc2)CC1 the results were S1P3 agonist inactive, 5HT1E ag 9.7, 5HT1E antag inactive, HTR1A agonist inactive, 5HT1a antag 78.7 and S1P1 ag pot inactive.
`CC1(C)CC(=O)C(C=NCCN2CCN(C(=O)C34CC5CC(CC(C5)C3)C4)CC2)=C(O)C1` gave S1P3 agonist inactive, 5HT1E ag inactive, 5HT1E antag inactive, HTR1A agonist inactive and S1P1 ag pot inactive.
Screening Cc1nn2c(C(F)(F)F)cc(-c3ccc(Cl)cc3)nc2c1C(=O)N1CCOCC1 returned S1P3 agonist inactive, 5HT1E ag 37.8, 5HT1E antag inactive, HTR1A agonist inactive, 5HT1a antag inactive and S1P1 ag pot inactive.
O=C(c1cccs1)N(Cc1ccco1)Cc1cc2ccccc2[nH]c1=O was read as S1P3 agonist inactive, 5HT1E ag inactive, 5HT1E antag inactive, HTR1A agonist 51.5, 5HT1a antag inactive and S1P1 ag pot inactive.
Screening Cn1c(-c2ccccc2)cnc1SCc1nc2ccccc2c(=O)[nH]1 returned S1P3 agonist inactive, 5HT1E ag 58.6, 5HT1E antag inactive, HTR1A agonist inactive, 5HT1a antag inactive and S1P1 ag pot inactive.
Screening COc1ccc(N(CC(=O)Nc2ccc(C)cn2)S(=O)(=O)c2c(C)noc2C)cc1 returned S1P3 agonist inactive, 5HT1E ag inactive, 5HT1E antag inactive, HTR1A agonist inactive, 5HT1a antag inactive and S1P1 ag pot inactive.
Screening COC(=O)CSc1ncnc2c1sc1nc(-c3ccco3)c3c(c12)CC(C)(C)OC3 returned S1P3 agonist inactive, 5HT1E ag inactive, 5HT1E antag inactive, HTR1A agonist inactive and S1P1 ag pot inactive.
For Cc1cc(C(=O)CSc2nnc(-c3cccnc3)n2-c2ccccc2F)c(C)n1C the results were S1P3 agonist inactive, 5HT1E ag inactive, 5HT1E antag inactive, HTR1A agonist inactive, 5HT1a antag inactive and S1P1 ag pot 101.
For Cc1noc(C)c1CSCC(=O)N1CCN(c2ccc(F)cc2)CC1 the results were S1P3 agonist inactive, 5HT1E ag inactive, 5HT1E antag inactive, HTR1A agonist inactive, 5HT1a antag inactive and S1P1 ag pot inactive.
For CCCCOc1ccc(N2C(=O)CC(N(O)c3ccccc3)C2=O)cc1 (stereo not drawn) the results were S1P3 agonist inactive, 5HT1E ag inactive, 5HT1E antag 34, HTR1A agonist inactive, 5HT1a antag inactive and S1P1 ag pot inactive.
`O=C(c1noc2c1CCCCC2)N1CCN(C(c2ccccc2)c2ccccc2)CC1` gave S1P3 agonist inactive, 5HT1E ag inactive, 5HT1E antag inactive, HTR1A agonist inactive, 5HT1a antag inactive and S1P1 ag pot inactive.
`Cc1cc(C)cc(OCc2nnc(SCC(=O)N3CCN(c4ccccc4)CC3)o2)c1` gave S1P3 agonist inactive, 5HT1E ag inactive, 5HT1E antag inactive, HTR1A agonist inactive, 5HT1a antag inactive and S1P1 ag pot inactive.
O=C(Oc1ccc(-c2cn3c(n2)SCC3)cc1)c1ccccc1 was read as S1P3 agonist inactive, 5HT1E ag inactive, 5HT1E antag inactive, HTR1A agonist inactive, 5HT1a antag inactive and S1P1 ag pot inactive.
For c1ccc(Cc2nc(-c3ccccn3)no2)cc1 the results were S1P3 agonist inactive, 5HT1E ag inactive, 5HT1E antag inactive, HTR1A agonist inactive, 5HT1a antag inactive and S1P1 ag pot inactive.
